The source of these data is ChEMBL document CHEMBL4422695, “Antiangiogenic Activity of Compounds Isolated from Anarrhinum pedatum” (2019).

For one assay, the species on record is Danio rerio. Briefly: Antiangiogenic activity in wild type zebrafish 24 hrs post fertilization embryos assessed as reduction in blood vessel growth at 2 uM treated for 48 hrs by alkaline phosphatase assay relative to control. In kind it is functional. The essentials: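 Wild-type zebrafish embryos from natural mating, raised at 28.5 °C; healthy embryos selected at 24 hpf, dechorionated, one per well in 100 μL embryo water with agent (2 μM) in DMSO 0.2% v/v, 10 per group, exposed 24–72 hpf. Ethanol-dehydrated, diethanolamine buffer (1 M, pH 9.8) washes, p-nitrophenyl phosphate 0.5 mg/mL 30 min RT, NaOH stop, OD 405 nm; percent of control, ≥3 repeats, t-test.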

Assay [1] has as its system Chorioallantoic membrane. Briefly: Antiangiogenic activity in chicken fertilized egg chorioallantoic membrane assessed as appearance of less dense microvasculature at 2 uM after 48 hrs by stereomicroscopic analysis. In kind it is functional, tissue-based. Particulars: Gallus gallus. The essentials: (§1)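 Fertilized chicken eggs incubated at 37 °C, positioned horizontally and rotated; 1 cm2 window opened on day 4, malformed or dead embryos excluded. Test agents at 2 μM (100 μL/egg) or retinoic acid at 3 μM, in DMSO (0.2% v/v) in Tris buffer pH 7.4; ten eggs/group. Reincubated 2 days. CAM microvasculature imaged under stereomicroscope, standardized area quantified; percent of vehicle control, three repeats, t-test.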

The test system of assay [2] is Chorioallantoic membrane. Briefly: Antiangiogenic activity in chicken fertilized egg chorioallantoic membrane at 2 uM after 48 hrs by stereomicroscopic analysis relative to control. In kind it is functional, tissue-based. Particulars: Gallus gallus. The essentials:
as §1

Assay [3] concerns Chorioallantoic membrane. Briefly: Antiangiogenic activity in chicken fertilized egg chorioallantoic membrane assessed as reduction in capillary formation at 3 uM after 48 hrs by stereomicroscopic analysis. In kind it is functional, tissue-based. The conditions noted are these: Gallus gallus. The essentials: as §1
In assay [4] the test system is Chorioallantoic membrane. Briefly: Antiangiogenic activity in chicken fertilized egg chorioallantoic membrane at 3 uM after 48 hrs by stereomicroscopic analysis relative to control. In kind it is functional, tissue-based. The conditions noted are these: Gallus gallus. Summed up:
as §1

Each structure is given as a SMILES string. Calls of active or inactive are those of the source. The rule behind the calls is not given here.

For the compound `C/C(=C/CO)CC/C=C(\C)C(=O)OC[C@H]1O[C@@H](O[C@@H]2OC=C(C(=O)O[C@@H]3CO[C@](O)(CO)[C@@H](O)[C@@H]3O)[C@H]3CC[C@](C)(O)[C@@H]23)[C@H](O)[C@@H](O)[C@@H]1O`, the result in the assay listed under Danio rerio was inactive.
Consider `C=C[C@@](C)(O)CC/C=C(\C)C(=O)O[C@@H]1O[C@H](CO)[C@@H](O)[C@H](O)[C@H]1O`, for which the result in the assay on Chorioallantoic membrane [1] was Active. In addition, the Activity with Chorioallantoic membrane [2] amounted to 29%; in the assay filed under Danio rerio, 56.98%.
Take `C[C@]12O[C@H]1[C@@H](OC(=O)/C=C/c1ccccc1)[C@]1(O)C=CO[C@@H](O[C@@H]3O[C@H](CO)[C@@H](O)[C@H](O)[C@H]3O)[C@@H]12`: in the assay on Chorioallantoic membrane [1], the result was Active. Further, the Activity in the assay on Chorioallantoic membrane [2] was 23.9%. Besides, the result in the assay listed under Danio rerio was inactive.
Consider `C/C(=C\CO[C@@H]1O[C@H](CO)[C@@H](O)[C@H](O)[C@H]1O)CC/C=C(\C)C(=O)O[C@@H]1O[C@H](CO)[C@@H](O)[C@H](O)[C@H]1O`, for which the outcome in the assay listed under Danio rerio was inactive.
Consider `C=C[C@@](C)(O)CC/C=C(\C)C(=O)O[C@@]12C=CO[C@@H](O[C@@H]3O[C@H](CO)[C@@H](O)[C@H](O)[C@H]3O)[C@@H]1[C@@]1(CO)O[C@H]1[C@H]2OC(=O)/C(C)=C/CC/C(C)=C/CO`, for which the outcome in the assay with Chorioallantoic membrane [1] was Active. In addition, the Activity in the assay with Chorioallantoic membrane [2] was determined as 31.4%. In the assay filed under Danio rerio, the outcome was inactive.
As for `CC1=C(/C=C/C(C)=C/C=C/C(C)=C/C(=O)O)C(C)(C)CCC1`, the result in the assay with Chorioallantoic membrane [3] was Active. This compound also registered an Activity in the assay on Chorioallantoic membrane [4] of 45%.
In the case of `C[C@]12O[C@H]1[C@@H](O)[C@]1(O)C=CO[C@@H](O[C@@H]3O[C@H](CO)[C@@H](O)[C@H](O)[C@H]3O)[C@@H]12` [ANTIRRHINOSIDE], the result in the assay with Chorioallantoic membrane [1] was Active. The Activity with Chorioallantoic membrane [2] amounted to 29.9%; in the assay filed under Danio rerio, 81%.
Take `C/C(=C\CO)CC/C=C(\C)C(=O)O[C@@H]1[C@@H]2O[C@]2(C)[C@H]2[C@H](O[C@@H]3O[C@H](CO)[C@@H](O)[C@H](O)[C@H]3O)OC=C[C@@]12OC(=O)/C(C)=C/CC/C(C)=C/CO`: in the assay listed under Danio rerio, the result was inactive.
Consider `C/C(=C\CO)CC/C=C(\C)C(=O)O[C@@H]1[C@@H]2O[C@]2(CO)[C@H]2[C@H](O[C@@H]3O[C@H](CO)[C@@H](O)[C@H](O)[C@H]3O)OC=C[C@@]12OC(=O)/C(C)=C/CC/C(C)=C/CO`, for which, in the assay filed under Danio rerio, the outcome was inactive.
On the same count and under the same terms, with `C=C[C@@](C)(O)CC/C=C(\C)C(=O)O[C@@]12C=CO[C@@H](O[C@@H]3O[C@H](CO)[C@@H](O)[C@H](O)[C@H]3O)[C@@H]1[C@@]1(C)O[C@H]1[C@H]2OC(=O)/C(C)=C/CC/C(C)=C/CO` the entry was “inactive”.
`C/C(=C\CO)CC/C=C(\C)C(=O)O[C@@H]1[C@@H]2O[C@]2(C)[C@H]2[C@H](O[C@@H]3O[C@H](CO)[C@@H](O)[C@H](O)[C@H]3O)OC=C[C@@]12O`: the outcome in the assay on Chorioallantoic membrane [1] was Active. Besides, the results for the Activity in the assay with Chorioallantoic membrane [2] and in the assay listed under Danio rerio were 29.6% and 48.33%, respectively.
For the compound `O=C(/C=C/c1ccccc1)OC[C@H]1O[C@@H](O[C@@H]2OC=C[C@@]3(O)[C@H](O)[C@@H]4O[C@]4(CO)[C@@H]23)[C@H](O)[C@@H](O)[C@@H]1O`, the result in the assay filed under Danio rerio was inactive.
`C/C(=C\CO)CC/C=C(\C)C(=O)OC[C@H]1OC(O)[C@H](O)[C@@H](O)[C@@H]1O` (some centres not stated): in the assay listed under Danio rerio, the outcome was inactive.
In the case of `C/C(=C\CO)CC/C=C(\C)C(=O)O[C@@H]1[C@@H]2O[C@]2(CO)[C@H]2[C@H](O[C@@H]3O[C@H](CO)[C@@H](O)[C@H](O)[C@H]3O)OC=C[C@@]12O`, the outcome in the assay listed under Danio rerio was inactive.
For the compound `C[C@]12O[C@H]1[C@@H](OC(=O)C=Cc1ccc(O)cc1)[C@]1(O)C=CO[C@@H](O[C@@H]3O[C@H](CO)[C@@H](O)[C@H](O)[C@H]3O)[C@@H]12` (mixture of isomers), the Activity in the assay listed under Danio rerio was 77.38%.
For the compound `COc1cc2c(cc1O)CC[C@@H]1[C@@H]2CC[C@]2(C)[C@@H](O)CC[C@@H]12` [2-METHOXYESTRADIOL], the Activity in the assay listed under Danio rerio is on record as 52%.
Turning to `C=C[C@@](C)(O)CC/C=C(\C)C(=O)OC[C@H]1O[C@@H](O[C@@H]2OC=C(C(=O)O[C@@H]3CO[C@](O)(CO)[C@@H](O)[C@@H]3O)[C@H]3CC[C@](C)(O)[C@@H]23)[C@H](O)[C@@H](O)[C@@H]1O`, in the assay with Chorioallantoic membrane [1], the result was Active. Besides, the Activity in the assay with Chorioallantoic membrane [2] worked out at 21.5%; in the assay listed under Danio rerio, 72.72%.
Take `C[C@]1(O)CC[C@@H]2C(C(=O)O[C@@H]3CO[C@](O)(CO)[C@@H](O)[C@@H]3O)=CO[C@@H](O[C@@H]3O[C@H](COC(=O)C=Cc4ccc(O)cc4)[C@@H](O)[C@H](O)[C@H]3O)[C@@H]21` (mixture of isomers): in the assay listed under Danio rerio, the result was inactive.
As to `C/C(=C\CO)CC/C=C(\C)C(=O)O[C@@H]1O[C@H](CO)[C@@H](O)[C@H](O)[C@H]1O`, the Activity in the assay listed under Danio rerio was determined as 79.82%.
